Tested on: Fibroblast
Experiment: Multiplex assay against human fibroblast
Assay type: toxicity, cell-based
Outline: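 Compound was added to live cells that had been stained at seeding with Hoechst33342, BioTracker Green Microtubule Cytoskeleton Dye, MitoTracker Red and Annexin V Alexa Fluor 680, and imaging followed on a CQ1 microscope at 37°C and 5% CO2. CellPathfinder machine-learning gating divided cells into Hoechst high-intensity objects or normal cells, normal cells into healthy, pyknosed or fragmented nuclei, and pyknosed cells into mitotic or apoptotic. Tubulin, mitochondrial-mass and membrane-permeability phenotypes are per cents of healthy-nucleus cells.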

[1] = 12 h, 1 µM, compound concentration 1 uM, replicate 1
[2] = 12 h, 1 µM, compound concentration 1 uM, replicate 2
[3] = 12 h, 10 µM, compound concentration 10 uM, replicate 1
[4] = 12 h, 10 µM, compound concentration 10 uM, replicate 2
[5] = 24 h, 1 µM, compound concentration 1 uM, replicate 1
[6] = 24 h, 1 µM, compound concentration 1 uM, replicate 2
[7] = 24 h, 10 µM, compound concentration 10 uM, replicate 1
[8] = 24 h, 10 µM, compound concentration 10 uM, replicate 2
[9] = 48 h, 1 µM, compound concentration 1 uM, replicate 1
[10] = 48 h, 1 µM, compound concentration 1 uM, replicate 2
[11] = 48 h, 10 µM, compound concentration 10 uM, replicate 1
[12] = 48 h, 10 µM, compound concentration 10 uM, replicate 2

## CCCn1c(=O)c2[nH]c(C3CCCC3)nc2n(CCC)c1=O [1,3-DIPROPYL-8-CYCLOPENTYLXANTHINE [DPCPX]]
[1]
  Population Apoptotic (%): 38%
  Population Fragmented Nuclei (%): 10%
  Population Healthy Nuclei (%): 73%
  Population Hoechst High Intensity Objects (%): 3%
  Population Membrane Permeable-Phenotype (%): 0%
  Population Mitochondria Different-Phenotype (%): 1%
  Population Mitotic Cells (%): 61%
  Population Normal (%): 96%
  Population Pyknosed Nuclei (%): 15%
  Population Tubulin-Different-Phenotype (%): 29%
  Total Cell Count: 175
[2]
  Population Apoptotic (%): 30%
  Population Fragmented Nuclei (%): 25%
  Population Healthy Nuclei (%): 46%
  Population Membrane Permeable-Phenotype (%): 1%
  Population Mitochondria Different-Phenotype (%): 10%
  Population Mitotic Cells (%): 69%
  Population Pyknosed Nuclei (%): 28%
  Population Tubulin-Different-Phenotype (%): 50%
  Total Cell Count: 156
[3]
  Population Apoptotic (%): 58%
  Population Fragmented Nuclei (%): 18%
  Population Healthy Nuclei (%): 65%
  Population Hoechst High Intensity Objects (%): 3%
  Population Membrane Permeable-Phenotype (%): 0%
  Population Mitochondria Different-Phenotype (%): 10%
  Population Mitotic Cells (%): 41%
  Population Normal (%): 96%
  Population Pyknosed Nuclei (%): 17%
  Population Tubulin-Different-Phenotype (%): 47%
  Total Cell Count: 104
[4]
  Population Apoptotic (%): 25%
  Population Fragmented Nuclei (%): 32%
  Population Healthy Nuclei (%): 47%
  Population Hoechst High Intensity Objects (%): 6%
  Population Membrane Permeable-Phenotype (%): 12%
  Population Mitochondria Different-Phenotype (%): 3%
  Population Mitotic Cells (%): 75%
  Population Normal (%): 93%
  Population Pyknosed Nuclei (%): 20%
  Population Tubulin-Different-Phenotype (%): 59%
  Total Cell Count: 129
[5]
  Population Apoptotic (%): 50%
  Population Fragmented Nuclei (%): 13%
  Population Healthy Nuclei (%): 77%
  Population Hoechst High Intensity Objects (%): 2%
  Population Membrane Permeable-Phenotype (%): 0%
  Population Mitochondria Different-Phenotype (%): 2%
  Population Mitotic Cells (%): 50%
  Population Normal (%): 97%
  Population Pyknosed Nuclei (%): 9%
  Population Tubulin-Different-Phenotype (%): 30%
  Total Cell Count: 177
[6]
  Population Apoptotic (%): 75%
  Population Fragmented Nuclei (%): 30%
  Population Healthy Nuclei (%): 48%
  Population Hoechst High Intensity Objects (%): 3%
  Population Membrane Permeable-Phenotype (%): 4%
  Population Mitochondria Different-Phenotype (%): 12%
  Population Mitotic Cells (%): 24%
  Population Normal (%): 96%
  Population Pyknosed Nuclei (%): 21%
  Population Tubulin-Different-Phenotype (%): 54%
  Total Cell Count: 159
[7]
  Population Apoptotic (%): 63%
  Population Fragmented Nuclei (%): 17%
  Population Healthy Nuclei (%): 61%
  Population Hoechst High Intensity Objects (%): 3%
  Population Membrane Permeable-Phenotype (%): 6%
  Population Mitochondria Different-Phenotype (%): 9%
  Population Mitotic Cells (%): 36%
  Population Normal (%): 96%
  Population Pyknosed Nuclei (%): 22%
  Population Tubulin-Different-Phenotype (%): 49%
  Total Cell Count: 104
[8]
  Population Apoptotic (%): 20%
  Population Fragmented Nuclei (%): 35%
  Population Healthy Nuclei (%): 40%
  Population Hoechst High Intensity Objects (%): 6%
  Population Membrane Permeable-Phenotype (%): 8%
  Population Mitochondria Different-Phenotype (%): 4%
  Population Mitotic Cells (%): 79%
  Population Normal (%): 93%
  Population Pyknosed Nuclei (%): 24%
  Population Tubulin-Different-Phenotype (%): 63%
  Total Cell Count: 125
[9]
  Population Apoptotic (%): 72%
  Population Fragmented Nuclei (%): 16%
  Population Healthy Nuclei (%): 70%
  Population Hoechst High Intensity Objects (%): 2%
  Population Membrane Permeable-Phenotype (%): 0%
  Population Mitochondria Different-Phenotype (%): 1%
  Population Mitotic Cells (%): 27%
  Population Normal (%): 97%
  Population Pyknosed Nuclei (%): 12%
  Population Tubulin-Different-Phenotype (%): 35%
  Total Cell Count: 182
[10]
  Population Apoptotic (%): 47%
  Population Fragmented Nuclei (%): 39%
  Population Healthy Nuclei (%): 48%
  Population Hoechst High Intensity Objects (%): 7%
  Population Membrane Permeable-Phenotype (%): 5%
  Population Mitochondria Different-Phenotype (%): 12%
  Population Mitotic Cells (%): 52%
  Population Normal (%): 92%
  Population Tubulin-Different-Phenotype (%): 55%
  Total Cell Count: 170
[11]
  Population Apoptotic (%): 57%
  Population Fragmented Nuclei (%): 24%
  Population Healthy Nuclei (%): 55%
  Population Hoechst High Intensity Objects (%): 3%
  Population Membrane Permeable-Phenotype (%): 1%
  Population Mitochondria Different-Phenotype (%): 13%
  Population Mitotic Cells (%): 42%
  Population Normal (%): 96%
  Population Pyknosed Nuclei (%): 20%
  Population Tubulin-Different-Phenotype (%): 50%
  Total Cell Count: 98
[12]
  Population Apoptotic (%): 50%
  Population Fragmented Nuclei (%): 43%
  Population Healthy Nuclei (%): 45%
  Population Hoechst High Intensity Objects (%): 2%
  Population Membrane Permeable-Phenotype (%): 16%
  Population Mitochondria Different-Phenotype (%): 8%
  Population Mitotic Cells (%): 50%
  Population Normal (%): 97%
  Population Pyknosed Nuclei (%): 10%
  Population Tubulin-Different-Phenotype (%): 78%
  Total Cell Count: 136

## COc1cc(NC(=O)CCN2CCC(OC(=O)Nc3ccccc3-c3ccccc3)CC2)c(Cl)cc1CNC[C@H](O)c1ccc(O)c2[nH]c(=O)ccc12 [BATEFENTEROL]
[1]
  Population Apoptotic (%): 53%
  Population Fragmented Nuclei (%): 25%
  Population Healthy Nuclei (%): 58%
  Population Hoechst High Intensity Objects (%): 2%
  Population Membrane Permeable-Phenotype (%): 0%
  Population Mitochondria Different-Phenotype (%): 13%
  Population Mitotic Cells (%): 46%
  Population Normal (%): 97%
  Population Pyknosed Nuclei (%): 15%
  Population Tubulin-Different-Phenotype (%): 42%
  Total Cell Count: 181
[2]
  Population Apoptotic (%): 37%
  Population Healthy Nuclei (%): 54%
  Population Hoechst High Intensity Objects (%): 3%
  Population Membrane Permeable-Phenotype (%): 3%
  Population Mitochondria Different-Phenotype (%): 7%
  Population Mitotic Cells (%): 62%
  Population Normal (%): 96%
  Population Pyknosed Nuclei (%): 20%
  Population Tubulin-Different-Phenotype (%): 50%
  Total Cell Count: 124
[3]
  Population Apoptotic (%): 46%
  Population Fragmented Nuclei (%): 24%
  Population Healthy Nuclei (%): 59%
  Population Hoechst High Intensity Objects (%): 2%
  Population Membrane Permeable-Phenotype (%): 0%
  Population Mitochondria Different-Phenotype (%): 22%
  Population Mitotic Cells (%): 53%
  Population Normal (%): 97%
  Population Pyknosed Nuclei (%): 16%
  Population Tubulin-Different-Phenotype (%): 63%
  Total Cell Count: 199
[4]
  Population Apoptotic (%): 41%
  Population Fragmented Nuclei (%): 44%
  Population Healthy Nuclei (%): 41%
  Population Membrane Permeable-Phenotype (%): 1%
  Population Mitochondria Different-Phenotype (%): 23%
  Population Mitotic Cells (%): 58%
  Population Pyknosed Nuclei (%): 13%
  Population Tubulin-Different-Phenotype (%): 84%
  Total Cell Count: 128
[5]
  Population Apoptotic (%): 55%
  Population Fragmented Nuclei (%): 21%
  Population Healthy Nuclei (%): 62%
  Population Hoechst High Intensity Objects (%): 1%
  Population Membrane Permeable-Phenotype (%): 0%
  Population Mitochondria Different-Phenotype (%): 7%
  Population Mitotic Cells (%): 44%
  Population Normal (%): 98%
  Population Pyknosed Nuclei (%): 15%
  Population Tubulin-Different-Phenotype (%): 39%
  Total Cell Count: 174
[6]
  Population Apoptotic (%): 50%
  Population Fragmented Nuclei (%): 26%
  Population Healthy Nuclei (%): 59%
  Population Hoechst High Intensity Objects (%): 2%
  Population Membrane Permeable-Phenotype (%): 3%
  Population Mitochondria Different-Phenotype (%): 10%
  Population Mitotic Cells (%): 50%
  Population Normal (%): 97%
  Population Pyknosed Nuclei (%): 14%
  Population Tubulin-Different-Phenotype (%): 57%
  Total Cell Count: 131
[7]
  Population Apoptotic (%): 51%
  Population Fragmented Nuclei (%): 35%
  Population Healthy Nuclei (%): 53%
  Population Hoechst High Intensity Objects (%): 0%
  Population Membrane Permeable-Phenotype (%): 0%
  Population Mitochondria Different-Phenotype (%): 34%
  Population Mitotic Cells (%): 48%
  Population Normal (%): 99%
  Population Pyknosed Nuclei (%): 11%
  Population Tubulin-Different-Phenotype (%): 63%
  Total Cell Count: 247
[8]
  Population Apoptotic (%): 81%
  Population Fragmented Nuclei (%): 46%
  Population Healthy Nuclei (%): 45%
  Population Hoechst High Intensity Objects (%): 1%
  Population Membrane Permeable-Phenotype (%): 1%
  Population Mitochondria Different-Phenotype (%): 14%
  Population Mitotic Cells (%): 18%
  Population Normal (%): 98%
  Population Pyknosed Nuclei (%): 8%
  Population Tubulin-Different-Phenotype (%): 80%
  Total Cell Count: 136
[9]
  Population Apoptotic (%): 62%
  Population Fragmented Nuclei (%): 23%
  Population Healthy Nuclei (%): 54%
  Population Hoechst High Intensity Objects (%): 3%
  Population Membrane Permeable-Phenotype (%): 0%
  Population Mitochondria Different-Phenotype (%): 18%
  Population Mitotic Cells (%): 37%
  Population Normal (%): 96%
  Population Pyknosed Nuclei (%): 22%
  Population Tubulin-Different-Phenotype (%): 53%
  Total Cell Count: 185
[10]
  Population Apoptotic (%): 66%
  Population Fragmented Nuclei (%): 29%
  Population Healthy Nuclei (%): 56%
  Population Membrane Permeable-Phenotype (%): 4%
  Population Mitochondria Different-Phenotype (%): 14%
  Population Mitotic Cells (%): 33%
  Population Pyknosed Nuclei (%): 14%
  Population Tubulin-Different-Phenotype (%): 70%
  Total Cell Count: 130
[11]
  Population Apoptotic (%): 74%
  Population Fragmented Nuclei (%): 22%
  Population Healthy Nuclei (%): 54%
  Population Hoechst High Intensity Objects (%): 1%
  Population Membrane Permeable-Phenotype (%): 0%
  Population Mitochondria Different-Phenotype (%): 45%
  Population Mitotic Cells (%): 25%
  Population Normal (%): 98%
  Population Pyknosed Nuclei (%): 22%
  Population Tubulin-Different-Phenotype (%): 77%
  Total Cell Count: 213
[12]
  Population Apoptotic (%): 88%
  Population Fragmented Nuclei (%): 45%
  Population Healthy Nuclei (%): 48%
  Population Hoechst High Intensity Objects (%): 0%
  Population Membrane Permeable-Phenotype (%): 1%
  Population Mitochondria Different-Phenotype (%): 15%
  Population Mitotic Cells (%): 11%
  Population Normal (%): 99%
  Population Pyknosed Nuclei (%): 6%
  Population Tubulin-Different-Phenotype (%): 76%
  Total Cell Count: 144

From ChEMBL document CHEMBL5058577, “EUbOPEN Chemogenomics Library 2 (Multiplex)” (2022)
